We go through 12 molecules from ChEMBL document CHEMBL1146206, “Synthesis, cytotoxicity, and antiviral activities of new neolignans related to honokiol and magnolol” (Bioorg Med Chem Lett, 2007).

Active and inactive are the calls of the source. The calls are words filed in the database; no cut-off is given here.

Test system in the first assay: not listed separately
Description: Cytotoxicity against human PBM cells. It counts as cell-based. The conditions noted are these: PBMC.
The term IC50 denotes the point on the concentration scale where inhibition reaches its midpoint. High values mean a need for much substance, low ones inhibition by little substance. In turn, `C=CCc1cc(C(=C(Cl)Cl)c2ccc(O)c(CC=C)c2)ccc1O` showed an IC50 of 43.6 µM.
On the same count and under the same terms, the figure for `C=CCc1ccc(O)c(-c2ccc(O)c(CC=C)c2)c1` [HONOKIOL] is 16.1 µM.
Still for that read-out and setting: for `C=CCc1cc(/C(CC)=C(\CC)c2ccc(O)c(CC=C)c2)ccc1O` the value was over 100 µM; for `C=CCc1cc(C(c2ccc(O)c(CC=C)c2)c2ccccn2)ccc1O`, 16.8 µM.
On the same count and under the same terms, for `C=CCc1cc(C2(c3ccc(O)c(CC=C)c3)CCCCC2)ccc1O` the value was 55.4 µM.
For the molecule `C=CCc1cc(-c2ccc(O)c(CC=C)c2)ccc1O`, the IC50 was over 100 µM.
On the same count and under the same terms, for `C=CCc1cc(-c2ncc(O)cn2)ccc1O` the value was 31.9 µM; for `C=CCc1cc(-c2cccc(CC=C)c2O)ccc1O`, 36.7 µM.
In turn, `C=CCc1cccc(-c2cccc(CC=C)c2O)c1O` returned an IC50 of 45.9 µM.
Same read-out and setting: the figure for `C=CCc1ccc(O)c(-c2cc(CC=C)ccc2O)c1` [MAGNOLOL] is 38.6 µM; for `C=CCc1cc(C(C)(C)c2ccc(O)c(CC=C)c2)ccc1O` it is over 100 µM; for `C=CCc1cc(Cc2ccc(O)c(CC=C)c2)ccc1O` it is 33.7 µM.

Another assay relates to SVR. Description: Antiproliferative activity against mouse SVR cells at 10 ug/mL after 72 hrs. It counts as functional.
Settings: not given
Put shortly: (§1)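 Immortalized endothelial SVR cells were seeded at 10^4 per well in 24-well dishes. The next day, the medium was replaced with fresh medium containing compound or controls. Cells were incubated for 72 h at 37 °C. Cell number was counted in triplicate with a Coulter counter, and results were expressed as percent inhibition of proliferation.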
What is called inhibition is the share of the control response that was lost under treatment. High values mean a strong effect, low ones a weak effect. The molecule `C=CCc1cc(C(=C(Cl)Cl)c2ccc(O)c(CC=C)c2)ccc1O` displayed an inhibition at 10 µg/mL of 54%.
For `C=CCc1ccc(O)c(-c2ccc(O)c(CC=C)c2)c1` [HONOKIOL], the inhibition at 10 µg/mL was 60%.
On the same count and under the same terms, the figure for `C=CCc1cc(/C(CC)=C(\CC)c2ccc(O)c(CC=C)c2)ccc1O` is 68%; for `C=CCc1cc(C(c2ccc(O)c(CC=C)c2)c2ccccn2)ccc1O` it is 25%; for `C=CCc1cc(C2(c3ccc(O)c(CC=C)c3)CCCCC2)ccc1O` it is 63%.
On the same count and under the same terms, the figure for `C=CCc1cc(-c2ccc(O)c(CC=C)c2)ccc1O` is 45%.
Same read-out and setting: the figure for `C=CCc1cc(-c2ncc(O)cn2)ccc1O` is 4.4%.
On to `C=CCc1cc(-c2cccc(CC=C)c2O)ccc1O`, for which the inhibition at 10 µg/mL is 74%.
Still for that read-out and setting: for `C=CCc1cccc(-c2cccc(CC=C)c2O)c1O` the value was 41%; for `C=CCc1ccc(O)c(-c2cc(CC=C)ccc2O)c1` [MAGNOLOL], 60%; for `C=CCc1cc(C(C)(C)c2ccc(O)c(CC=C)c2)ccc1O`, 33%.
On the same count and under the same terms, the figure for `C=CCc1cc(Cc2ccc(O)c(CC=C)c2)ccc1O` is 75%.

The next assay deals with Human immunodeficiency virus 1. The assay is described as follows: Antiviral activity against HIV1 in human PBM cells. It is filed as functional, organism-based. The following applies: Human immunodeficiency virus 1, PBMC.
A word on the EC50: it is the concentration that produces a half-maximal response. Higher therefore signals weaker potency. As usually defined, the EC90 is the concentration needed for an effect of 90%. Higher therefore signals weaker potency. As to `C=CCc1cc(C(=C(Cl)Cl)c2ccc(O)c(CC=C)c2)ccc1O`, the EC50 was found to be 14.3 µM and the EC90 is 48.8 µM.
For the molecule `C=CCc1ccc(O)c(-c2ccc(O)c(CC=C)c2)c1` [HONOKIOL], it took 3.3 µM to reach a half-maximal effect (EC50). This lies in the single-digit micromolar range.
The molecule `C=CCc1cc(/C(CC)=C(\CC)c2ccc(O)c(CC=C)c2)ccc1O` gave an EC50 of 9.5 µM and a 90% effect concentration (EC90) of 30.9 µM.
Turning to `C=CCc1cc(C(c2ccc(O)c(CC=C)c2)c2ccccn2)ccc1O`, the EC50 stood at 35 µM and the 90% effect concentration (EC90) amounted to 67.2 µM.
`C=CCc1cc(C2(c3ccc(O)c(CC=C)c3)CCCCC2)ccc1O`: the EC50 amounted to 36.5 µM and it took 67.2 µM to reach the 90% level (EC90).
Molecule `C=CCc1cc(-c2ccc(O)c(CC=C)c2)ccc1O` gave a 50% effective concentration (EC50) of 19.4 µM. That is a double-digit micromolar value.
`C=CCc1cc(-c2ncc(O)cn2)ccc1O` had a half-maximal effective concentration (EC50) of over 100 µM and a 90% effect concentration (EC90) of over 100 µM.
As for `C=CCc1cc(-c2cccc(CC=C)c2O)ccc1O`, the concentration for a half-maximal effect (EC50) came out at 23.4 µM and the 90% effect level (EC90) was put at 81 µM.
For the molecule `C=CCc1cccc(-c2cccc(CC=C)c2O)c1O`, a half-maximal response (EC50) required 34.8 µM and the concentration for an effect of 90% (EC90) was 63 µM.
For `C=CCc1ccc(O)c(-c2cc(CC=C)ccc2O)c1` [MAGNOLOL], in that order: 69.3 µM and over 100 µM.
For `C=CCc1cc(C(C)(C)c2ccc(O)c(CC=C)c2)ccc1O` the same measures were 4.1 µM and 47.3 µM.
For `C=CCc1cc(Cc2ccc(O)c(CC=C)c2)ccc1O` the same measures were 13.6 µM and 35.1 µM.

In another assay the test system is Vero. Description: Cytotoxicity against Vero cells. It counts as cell-based. The conditions noted are these: Chlorocebus sabaeus.
Turning to `C=CCc1cc(C(=C(Cl)Cl)c2ccc(O)c(CC=C)c2)ccc1O`, the IC50 worked out at 12.1 µM. In other words, the double-digit micromolar range.
The same measure, in the same setting: for `C=CCc1ccc(O)c(-c2ccc(O)c(CC=C)c2)c1` [HONOKIOL] the value was 22.5 µM; for `C=CCc1cc(/C(CC)=C(\CC)c2ccc(O)c(CC=C)c2)ccc1O`, 3.7 µM; for `C=CCc1cc(C(c2ccc(O)c(CC=C)c2)c2ccccn2)ccc1O`, 14.8 µM.
Same read-out and setting: the figure for `C=CCc1cc(C2(c3ccc(O)c(CC=C)c3)CCCCC2)ccc1O` is 12.5 µM; for `C=CCc1cc(-c2ccc(O)c(CC=C)c2)ccc1O` it is 83.2 µM.
Still for that read-out and setting: the figure for `C=CCc1cc(-c2ncc(O)cn2)ccc1O` is over 100 µM.
`C=CCc1cc(-c2cccc(CC=C)c2O)ccc1O` yielded a half-maximal inhibitory concentration (IC50) of 11.4 µM.
In the case of `C=CCc1cccc(-c2cccc(CC=C)c2O)c1O`, half-maximal inhibition (IC50) was put at 19.8 µM.
The same measure, in the same setting: for `C=CCc1ccc(O)c(-c2cc(CC=C)ccc2O)c1` [MAGNOLOL] the value was 50.6 µM; for `C=CCc1cc(C(C)(C)c2ccc(O)c(CC=C)c2)ccc1O`, 13 µM; for `C=CCc1cc(Cc2ccc(O)c(CC=C)c2)ccc1O`, 1.9 µM.

For the next assay, the system named is CCRF-CEM. The assay is described as follows: Cytotoxicity against human CEM cells. It is filed as cell-based.
Settings: not given
Molecule `C=CCc1cc(C(=C(Cl)Cl)c2ccc(O)c(CC=C)c2)ccc1O` came in with a 50% inhibitory concentration (IC50) of 17.1 µM.
In turn, `C=CCc1ccc(O)c(-c2ccc(O)c(CC=C)c2)c1` [HONOKIOL] had an IC50 of 10.9 µM.
Same read-out and setting: for `C=CCc1cc(/C(CC)=C(\CC)c2ccc(O)c(CC=C)c2)ccc1O` the value was 3.4 µM; for `C=CCc1cc(C(c2ccc(O)c(CC=C)c2)c2ccccn2)ccc1O`, 16.5 µM.
Still for that read-out and setting: the figure for `C=CCc1cc(C2(c3ccc(O)c(CC=C)c3)CCCCC2)ccc1O` is 11 µM; for `C=CCc1cc(-c2ccc(O)c(CC=C)c2)ccc1O` it is 23 µM; for `C=CCc1cc(-c2ncc(O)cn2)ccc1O` it is over 100 µM.
On the same count and under the same terms, for `C=CCc1cc(-c2cccc(CC=C)c2O)ccc1O` the value was 17.9 µM; for `C=CCc1cccc(-c2cccc(CC=C)c2O)c1O`, 10.4 µM; for `C=CCc1ccc(O)c(-c2cc(CC=C)ccc2O)c1` [MAGNOLOL], 99.5 µM.
In turn, `C=CCc1cc(C(C)(C)c2ccc(O)c(CC=C)c2)ccc1O` showed an IC50 of 5.8 µM.
On the same count and under the same terms, for `C=CCc1cc(Cc2ccc(O)c(CC=C)c2)ccc1O` the value was 15.1 µM.

The test system of a further assay is SVR. Description: Antiproliferative activity against mouse SVR cells at 15 ug/mL after 72 hrs.
Settings: not given
It counts as functional. Put shortly:
as §1
In the case of `C=CCc1cc(C(=C(Cl)Cl)c2ccc(O)c(CC=C)c2)ccc1O`, the inhibition at 15 µg/mL came to 76%.
Still for that read-out and setting: for `C=CCc1ccc(O)c(-c2ccc(O)c(CC=C)c2)c1` [HONOKIOL] the value was 85%.
The same measure, in the same setting: the figure for `C=CCc1cc(/C(CC)=C(\CC)c2ccc(O)c(CC=C)c2)ccc1O` is 89%; for `C=CCc1cc(C(c2ccc(O)c(CC=C)c2)c2ccccn2)ccc1O` it is 46%.
Still for that read-out and setting: the figure for `C=CCc1cc(C2(c3ccc(O)c(CC=C)c3)CCCCC2)ccc1O` is 79%.
For the molecule `C=CCc1cc(-c2ccc(O)c(CC=C)c2)ccc1O`, 15 µg/mL produced 56% inhibition.
The same measure, in the same setting: the figure for `C=CCc1cc(-c2ncc(O)cn2)ccc1O` is 10%.
On the same count and under the same terms, for `C=CCc1cc(-c2cccc(CC=C)c2O)ccc1O` the value was 81%; for `C=CCc1cccc(-c2cccc(CC=C)c2O)c1O`, 57%; for `C=CCc1ccc(O)c(-c2cc(CC=C)ccc2O)c1` [MAGNOLOL], 77%.
Same read-out and setting: the figure for `C=CCc1cc(C(C)(C)c2ccc(O)c(CC=C)c2)ccc1O` is 57%; for `C=CCc1cc(Cc2ccc(O)c(CC=C)c2)ccc1O` it is 74%.

For the next assay, the system named is SVR. The assay is described as follows: Inhibition of tumor growth in SVR cells bearing mouse up to 100 mg/kg, ip after 30 days. It is filed as functional, organism-based. The arrangement: dose 100 mg/kg.
Settings: not given
Put shortly: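 Nude male mice, 6 weeks old, were inoculated in the flank with SVR cells. Once tumors were visible, about 1 week after inoculation, mice received 3 mg/day intraperitoneally or vehicle control. Treatment ran up to 100 mg/kg for 30 days. Tumor growth and toxicity were compared against vehicle-treated mice.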
Turning to `C=CCc1cc(/C(CC)=C(\CC)c2ccc(O)c(CC=C)c2)ccc1O`, the outcome was inactive.
